# Screens as filed in PubChem.
# PRMT1 FP inh – PRMT1 (human) inhibition, primary screen; Q99873; recombinant PRMT1, activity-based probe fluorescence polarization; inhibition, % at 2.79 µM; 1.3% of 370,000 active;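 active = inhibition above about 21% made by adding two undisclosed values, limit read from the data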
# rCAG binder – r(CAG) repeat RNA binding; TO-PRO-1 dye displacement fluorescence; inhibition, % at 3 µM; 1.3% of 370,000 active;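 active = inhibition above the plate cutoff, the mean of all test compounds on that plate plus 3 SD, cut at about 35% in these data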;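 also: 0% = DMSO alone and 100% = 100 µM mitoxantrone as full dye displacement; higher means more dye released from RNA so lower well fluorescence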
# mABHD4 FP – inhibits mouse alpha/beta hydrolase domain 4. Q8VD66. purified mABHD4, FP-Rh probe fluorescence polarization. inhibition, % at 8.92 µM. 0.54% of 370,000 active. AID 720543;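 active = inhibition exceeding the mean over every tested compound plus 3 SD, cut at about 30% in these data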;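 also: 0% = plate median of compound wells and 100% = S159A mutant with DMSO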
#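 Material: mouse ABHD4 enzyme, wild type; Benchmarks: S159A mutant high control, sample median low control; Buffer or medium: HEPES pH 7.0, NaCl, Pluronic buffer; Signal: fluorescence polarization; Read-out: percent inhibition of probe binding, normalized to plate controls; Timing: pre-incubation 45 min, probe exposure 60 min, at 25 °C; Dosing: 8.92 µM, single dose.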
# LEDGF integ inh – blocks HIV-1 LEDGF/p75-dependent DNA integration. 0.64% of 370,000 active. TR-FRET IN-LEDGF/p75 DNA integration, Eu/Cy5. inhibition, % at 3.7 µM. AID 743269;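 active = inhibition above the screen-wide mean plus 3 SD, cut at about 13% in these data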;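 also: signal is the Cy5 over europium emission ratio at 671 and 618 nm; 0% = plate median of compound wells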
# DAGLB inh – blocks human DAGLB lipase activity; Q8NCG7; HEK293T DAGLB membrane lysate, EnzChek fluorogenic substrate; inhibition, % at 5.17 µM; 0.059% of 340,000 active; in the data active = inhibition above about 34%;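 also: 0% = enzyme with vehicle and 100% = wells lacking enzyme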
# Target sequence (Q8NCG7 whole entry, looked up): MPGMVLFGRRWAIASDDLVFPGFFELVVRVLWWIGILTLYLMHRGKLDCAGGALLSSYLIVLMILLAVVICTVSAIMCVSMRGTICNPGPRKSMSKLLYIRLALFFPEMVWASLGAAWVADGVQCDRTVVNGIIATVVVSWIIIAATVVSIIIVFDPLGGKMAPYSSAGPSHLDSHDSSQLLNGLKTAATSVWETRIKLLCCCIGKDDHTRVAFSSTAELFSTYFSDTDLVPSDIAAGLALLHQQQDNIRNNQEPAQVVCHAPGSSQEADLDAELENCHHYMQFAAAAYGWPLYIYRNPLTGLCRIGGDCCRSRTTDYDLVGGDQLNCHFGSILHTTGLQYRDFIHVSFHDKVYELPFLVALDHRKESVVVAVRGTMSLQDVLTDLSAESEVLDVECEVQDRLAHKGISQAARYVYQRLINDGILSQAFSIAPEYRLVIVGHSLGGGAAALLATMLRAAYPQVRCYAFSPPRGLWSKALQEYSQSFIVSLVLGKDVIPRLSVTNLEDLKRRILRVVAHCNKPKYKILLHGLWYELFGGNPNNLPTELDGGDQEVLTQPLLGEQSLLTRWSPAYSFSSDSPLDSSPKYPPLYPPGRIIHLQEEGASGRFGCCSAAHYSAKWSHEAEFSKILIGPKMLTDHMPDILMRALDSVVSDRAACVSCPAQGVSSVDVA
# HTRA1 inhibitor – blocks human HTRA1 serine peptidase | AID 504803 | Q92743 | 0.5% of 340,000 active | recombinant HTRA1, FP-rhodamine activity-based probe, fluorescence polarization | inhibition, % at 5.96 µM; in the data active = inhibition above about 36%;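 also: 0% = enzyme with DMSO and 100% = wells lacking enzyme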
# DAGLB inh conf – DAGLB (human) inhibition, confirmation screen; shares compounds with DAGLB inh; HEK293T DAGLB membrane lysate, EnzChek fluorogenic substrate; inhibition, % at 5.17 µM; 73% of 190 active; AID 504445;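 active = mean inhibition over triplicate wells above a set limit taken from the primary lipase screen, cut at about 34% in these data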;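 also: 0% = DAGLB with DMSO and 100% = wells lacking DAGLB enzyme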
# Starred values were filed as active, the others as inactive; / = no result shown; ! = a repeat was not active. This is a sample that favours compounds with a hit; in the whole collection about 3.2% have one here.
SMILES,PRMT1 FP inh,rCAG binder,mABHD4 FP,LEDGF integ inh,DAGLB inh,HTRA1 inhibitor,DAGLB inh conf
CCCCCCSc1cccc(-c2nc3cc(C)ccn3c2NC2CCCCC2)c1,-2,3,18,-2,-8,-6,/
COc1ccc(C(=O)N2CCN(S(=O)(=O)c3ccc(C)cc3C)CC2)cc1OC,6,-2,0,0,2,-2,/
Cc1ccc(NC(=O)Nc2cccnc2)cc1NC(=O)Nc1cccnc1,-2,12,-8,4,37*,-38,32
CC1CC(C)CN(C(=O)Cn2c(-c3nonc3N)nc3ccccc32)C1 (stereo unspecified),5,-2,-22,-1,0,-3,/
N#Cc1ccc(COC(=O)c2ccccn2)cc1,3,-2,2,-8,/,/,/
O=C1CC(=C(c2ccccc2)c2ccccc2)C(=O)N1CCCCN1CCN(c2cccc(Cl)c2)CC1,-6,6,2,-8,45*,-18,53*
Cc1cc(C)c(S(=O)(=O)Nc2nccs2)c(C)c1,5,5,5,0,2,0,/
N#CC(C#N)=NNc1ccc([N+](=O)[O-])cc1,0,5,14,-3,39*,3,58*
COc1ccc2cnnc(SCC(=O)Nc3ccccc3)c2c1OC,3,0,-5,5,1,-6,/
COc1cc(C(=O)NNc2nc3cc4c(cc3s2)OCO4)cc(OC)c1OC,15,8,18,3,5,10,/
CC(=O)Nc1ccc(SCC(=O)c2ccc(Br)s2)cc1,63*,7,-2,-1,0,-10,/
CC1CN(CC(=O)Nc2nc(-c3ccc(Cl)cc3)cs2)CC(C)O1 (stereo unspecified),-4,0,-5,3,-6,-12,/
Cc1ccc(NC2=C/C(=N\S(=O)(=O)c3cccs3)c3ccccc3C2=O)c(C)c1,/,/,/,/,50*,53*,53*
Oc1ccc(N=Nc2nc(-c3ccccc3)c(-c3ccccc3)[nH]2)cc1,-2,9,-22,0,38*,-3,31
O=C1Nc2cc(Cl)ccc2Nc2cscc21,23*,12,19,2,1,4,/
Cc1cc(N2C(=O)C(O)=C(C(=O)c3cc4ccccc4o3)C2c2ccc([N+](=O)[O-])cc2)no1 (stereo unspecified),0,46*,-12,0,9,-17,/
O=[N+]([O-])c1cc([N+](=O)[O-])c2oc(-c3ccccc3)c(Br)c2c1O,/,/,/,/,37*,-41,37*
CCOC(=O)C1=C(CSc2nc3c(cc2C#N)CN(C)CC3)OC(N)=C(C#N)C1c1ccc(F)cc1 (stereo unspecified),10,50*,16,2,0,23,/
Cc1ccc(NC(=O)CSc2ncnc3ccccc23)cc1S(=O)(=O)N1CCCCC1,23*,16,-18,-8,-8,-23,/
Cc1ccc(-n2c(SCC(=O)N/N=C/c3ccccc3C(=O)O)nnc2-c2ccc(Cl)cc2)cc1,-6,20,-8,-1,7,-24,/
Cn1c(CNC(=O)c2ccc(F)cc2)cc2ccccc21,-3,0,-7,5,-6,-28,/
O=C(CN1CCN(c2ccccc2F)CC1)c1ccc(O)c(O)c1,17,3,10,64*,0,21,/
COc1cc(C(=O)N(Cc2ccco2)Cc2cc3ccccc3[nH]c2=O)cc(OC)c1OC,1,1,-6,6,2,-7,/
CN(C)c1ccc(N=Nc2ccccc2C(=O)OCC(=O)Nc2ccccc2C(F)(F)F)cc1,0,0,12,0,35*,8,59*
O=C(O)CNC(=O)c1cccc(C(F)(F)F)c1,5,-1,-5,2,-3,3,/
SMILES,PRMT1 FP inh,rCAG binder,mABHD4 FP,LEDGF integ inh,DAGLB inh,HTRA1 inhibitor,DAGLB inh conf
Cn1ccnc1C(O)c1ccccc1 (stereo unspecified),3,-2,3,0,2,-4,/
CC1(C)CC(=O)C(C(c2ccc(F)cc2)C2C(=O)CC(C)(C)CC2=O)C(=O)C1,-5,0,1,4,1,11,/
CC(C)n1nnnc1-c1ccc(Cl)cc1,3,2,-5,3,3,0,/
COCCN(C(=O)CSc1nnc(-c2ccc(F)cc2)n1N)c1c(N)n(CC(C)C)c(=O)[nH]c1=O,-2,4,-3,1,0,2,/
CCN1C(c2ccccc2)=C(c2ccccc2)S/C1=C/C=C1\SC(=S)N(C)C1=O,2,0,-62,0,39*,-22,22
O=C1CC(SC2=NCCS2)C(=O)N1c1ccc(Cl)cc1 (stereo unspecified),1,0,3,0,1,1,/
O=C(Nc1ccccc1N1CCCC1)c1cccc(S(=O)(=O)N2CCOCC2)c1,-1,3,-2,8,0,2,/
Cc1ccc(C)c(NC(=O)/C(C#N)=C/c2cn(CC(=O)NCc3ccco3)c3ccccc23)c1,-4,4,-5,-2,46*,-4,48*
Cc1ccc(C)c(NC2=C(Cl)C(=O)OC2OC(=O)c2ccco2)c1 (stereo unspecified),-3,-2,11,4,40*,-7,34
COC(=O)C1=CN(c2cccc(OCc3ccccc3)c2)C(N)=C(C#N)C1c1cccc(OC)c1OC (stereo unspecified),-2,6,5,-1,/,/,/
Cc1ccccc1C(=O)Nc1ccc(S(=O)(=O)Nc2onc(C)c2C)cc1,-5,5,0,4,1,-7,/
O=C1Nc2ccc(Br)cc2C1(O)c1ccccc1 (stereo unspecified),0,-1,0,3,0,-3,/
CCCOc1ccc(C2=CC(=O)C[C@H](c3ccc(OC)cc3)C2)cc1,-1,-4,-1,-1,-12,-45,/
COc1ccc(N(CC(=O)NCc2ccco2)S(C)(=O)=O)cc1,1,1,1,-2,65*,1,-9
CCOC(=O)c1c(-c2ccc(C)o2)csc1NC(=O)CN(C)CC(=O)Nc1ccc(C)cc1,22*,11,1,2,-13,-28,/
Cc1ccc(NC2=C(Cl)C(=O)OC2OC(=O)c2ccco2)cc1C (stereo unspecified),0,7,4,1,39*,-1,36*
CCCCNC(=O)C1(C)CCN1C(=O)CSc1ccccc1 (stereo unspecified),-3,0,12,0,/,/,/
Cc1ccc(Nc2nnc(SCc3nc4ccccc4c(=O)[nH]3)s2)cc1,-1,4,-1,5,60*,20,50*
O=C1CC(c2ccccc2)=C(c2ccccc2)C1,1,1,0,-4,71*,-2,-5
